The source made the active and inactive calls. The calls are words filed in the database; no cut-off is given here.

Assay [1] deals with Staphylococcus aureus. The assay is described as follows: Antimicrobial activity against methicillin-resistant Staphylococcus aureus 25762 assessed as biofilm formation at 100 uM after 48 hrs by crystal violet staining-based spectrophotometry relative to control. It counts as functional.
Assay [2] has as its system Streptococcus mutans. Kind of assay: Antimicrobial activity against Streptococcus mutans 240 assessed as biofilm formation at 100 uM after 48 hrs by crystal violet staining-based spectrophotometry relative to control. The format is functional. An outline of the steps: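 Single-concentration screen in a modified biofilm-formation assay. Compound at 100 µM. Biofilm formed is expressed as a percentage of the negative control. Values are the mean of three independent experiments.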

The subject of assay [3] is Pseudomonas aeruginosa. Kind of assay: Antimicrobial activity against Pseudomonas aeruginosa 6121 assessed as inhibition of biofilm formation after 24 hrs by crystal violet staining-based spectrophotometry. The format is functional, organism-based.
Assay [4] deals with Streptococcus mutans. Kind of assay: Antimicrobial activity against Streptococcus mutans 240 assessed as inhibition of biofilm formation after 48 hrs by crystal violet staining-based spectrophotometry. It counts as functional.
Assay [5] relates to Staphylococcus aureus. The assay is described as follows: Antimicrobial activity against methicillin-resistant Staphylococcus aureus 25762 assessed as inhibition of biofilm formation after 48 hrs by crystal violet staining-based spectrophotometry. It counts as functional.

Regarding `Cl.Nc1nc(-c2cccc(NC(=O)c3cc4cc(OCc5ccccc5)ccc4[nH]3)c2)c[nH]1`, the Activity in assay [1] came to 31.4%; in assay [2], 8.2%. Also, the inhibition entry in assay [3] was “inactive”.

As to `Cl.Nc1nc(-c2ccc(NC(=O)c3cc4cc(Cl)ccc4[nH]3)cc2)c[nH]1`, in assay [1], the outcome was inactive. In addition, the Activity in assay [2] was 38.2%. Moreover, the inhibition result in assay [3] was “inactive”.

With `Cl.Nc1nc(-c2cccc(NC(=O)c3cc4cc(O)ccc4[nH]3)c2)c[nH]1`, in assay [1], the outcome was inactive. For the same molecule, the Activity in assay [2] is recorded as 53.4%. Also, the inhibition entry in assay [3] is “inactive”.

On to `Cl.Nc1nc(-c2cccc(NC(=O)c3c[nH]c4ccccc34)c2)c[nH]1`, for which the result in assay [1] was inactive. The Activity in assay [2] is listed as 23.9%. The inhibition result in assay [3] is “inactive”.

With `Cl.Nc1nc(-c2ccc(NC(=O)c3cc4ccccc4[nH]3)cc2)c[nH]1`, the Activity in assay [1] is on record as 11.1%; in assay [2], 8.1%. In addition, the MBIC50 in assay [4] came to 60 µM; in assay [5], 90 µM. In addition, the inhibition entry in assay [3] was “inactive”.

Turning to `Nc1ccc2[nH]c(C(=O)Nc3cccc(-c4c[nH]c(N)n4)c3)cc2c1`, the result in assay [1] and in assay [2] was inactive. In addition, the inhibition entry in assay [3] is “inactive”.

Consider `Cl.Nc1nc(-c2cccc(NC(=O)c3cc4cc([N+](=O)[O-])ccc4[nH]3)c2)c[nH]1`, for which the result in assay [1] was inactive. Further, in assay [2], the Activity turned out to be 33.3%. Besides, the inhibition result in assay [3] was “inactive”.

Consider `CC(C)(C)OC(=O)n1cc(-c2cccc(NC(=O)c3cc4cc(OC(F)(F)F)ccc4[nH]3)c2)nc1N`, for which the result in assay [1] and in assay [2] was inactive. Further, the inhibition entry in assay [3] is “inactive”.

Turning to `Cl.Nc1nc(-c2cccc(NC(=O)c3cc4cc(F)ccc4[nH]3)c2)c[nH]1`, in assay [1], the outcome was inactive. For the same molecule, the Activity in assay [2] came to 8.7%. In addition, the inhibition result in assay [3] is “inactive”.

Consider `CC(C)(C)OC(=O)n1cc(-c2cccc(NC(=O)c3cc4cc(N)ccc4[nH]3)c2)nc1N`, for which the result in assay [1] and in assay [2] was inactive. Also, the inhibition result in assay [3] was “inactive”.

In the case of `CC(C)(C)OC(=O)n1cc(-c2cccc(NC(=O)c3cc4ccccc4[nH]3)c2)nc1N`, the result in assay [1] was inactive. The Activity in assay [2] was 30.6%. Moreover, the inhibition result in assay [3] was “inactive”.

`Cl.Nc1nc(-c2cccc(NC(=O)c3cc4sccc4[nH]3)c2)c[nH]1`: the Activity is listed as 23% in assay [1] and 10.1% in assay [2]. Further, the MBIC50 in assay [4] amounted to 60 µM; in assay [5], 90 µM. Further, in assay [3], the inhibition result is “inactive”.

In the case of `CC(C)(C)OC(=O)n1cc(-c2cccc(NC(=O)c3cc4cc(O)ccc4[nH]3)c2)nc1N`, the outcome in assay [1] was inactive. In assay [2], the Activity came to 57.6%. Also, in assay [3], the inhibition entry was “inactive”.

Consider `Cl.Nc1nc(-c2cccc(NC(=O)c3cc4ccccc4[nH]3)c2)c[nH]1`, for which the Activity in assay [1] is reported as 13.9%; in assay [2] it was 14.2%. Also, in assay [3], the inhibition result was “inactive”.

For `CNc1nc(-c2cccc(NC(=O)c3cc4ccccc4[nH]3)c2)c[nH]1.Cl`, the Activity in assay [1] was found to be 19.1%; in assay [2], 8.8%. In addition, the MBIC50 in assay [4] amounted to 80 µM; in assay [5], 70 µM. For the same molecule, the inhibition entry in assay [3] is “inactive”.

Consider `Nc1nc(/C=C/CNC(=O)c2cc3cc(F)ccc3[nH]2)c[nH]1`, for which the Activity is reported as 8.1% in assay [1] and 18.7% in assay [2]. Besides, the MBIC50 in assay [4] and in assay [5] was 60 µM in each case. Besides, the inhibition entry in assay [3] is “inactive”.

In the case of `COc1ccc2[nH]c(C(=O)Nc3cccc(-c4c[nH]c(N)n4)c3)cc2c1.Cl`, the result in assay [1] was inactive. For the same molecule, the Activity in assay [2] came out at 10.5%. Moreover, the inhibition entry in assay [3] was “inactive”.

Turning to `Nc1nc(/C=C/CNC(=O)c2cc3ccccc3[nH]2)c[nH]1`, the result in assay [1] and in assay [2] was inactive. Also, the inhibition result in assay [3] was “inactive”.

Take `Nc1ncc(/C=C/CNC(=O)c2cc(Br)c(Br)[nH]2)[nH]1` [OROIDIN]: the result in assay [1] was inactive. For the same molecule, the Activity in assay [2] is recorded as 18%.

For the molecule `Cl.Nc1nc(-c2ccc(NC(=O)c3cc4cc(F)ccc4[nH]3)cc2)c[nH]1`, the figures for the Activity in assay [1] and in assay [2] were 10.9% and 3.9%, respectively. Besides, the MBIC50 worked out at 50 µM in assay [4] and 60 µM in assay [5]. Besides, the inhibition entry in assay [3] is “inactive”.

In the case of `Cl.Nc1nc(-c2cccc(NC(=O)c3cc4cc(Cl)ccc4[nH]3)c2)c[nH]1`, the Activity in assay [1] was 44%; in assay [2], 6.8%. The inhibition entry in assay [3] is “inactive”.

Source of the values: ChEMBL document CHEMBL3259692, “Inhibition of biofilm formation by conformationally constrained indole-based analogues of the marine alkaloid oroidin” (2014).
